Assay results reported in ChEMBL document CHEMBL1255389, “Exploiting the drug-activating properties of a novel trypanosomal nitroreductase” (Antimicrob Agents Chemother, 2010).

Experiments:
THP-1 = experiment: Cytotoxicity against human THP1 cells after 6 days by Alamar blue assay; assay type: cell-based; conditions: THP-1, 144 h
How it was run: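 THP-1 cells were grown in RPMI 1640 with 10% tetracycline-free FCS and 20 mM HEPES. They were seeded at 1 × 10^4 ml−1 across a range of compound concentrations and incubated 6 days at 37°C, 5% CO2.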

Trypanosoma brucei [1] = experiment: Antiparasitic activity against Trypanosoma brucei BSF after 3 days by Alamar blue assay; assay type: functional, organism-based; conditions: 72 h
How it was run: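 BSF trypomastigotes (MITat 427, clone 221a) were seeded at 1 × 10^3 ml−1 in modified Iscove's medium with tetracycline-free FCS, across a range of compound concentrations. Plates ran 3 days at 37°C, then Alamar blue was added for 16 h. Fluorescence was read at ex 530/em 585 nm and IC50 determined.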

[2] = Therapeutic index, ratio of IC50 against human THP1 cells to IC50 against Trypanosoma brucei; assay type: cell-based, THP-1; conditions: read-out: Ratio IC50
How it was run: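 Index was calculated as THP-1 IC50 divided by T. brucei BSF IC50. THP-1 IC50 came from 6-day Alamar blue assays, and parasite IC50 from 3-day Alamar blue assays, both at 37°C.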

Trypanosoma brucei [3] = experiment: Antiparasitic activity against Trypanosoma brucei BSF overexpressing NTR gene after 3 days by Alamar blue assay; assay type: functional, organism-based; conditions: 72 h
How it was run: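 Parasite lines were heterozygous NTR+/− (kept on 2 μg ml−1 puromycin) or TbNTR-overexpressing (kept on 2.5 μg ml−1 hygromycin plus 1 μg ml−1 phleomycin). Tetracycline at 1 μg ml−1 was added for induction where appropriate. Cells were seeded at 1 × 10^3 ml−1 and grown 3 days at 37°C, followed by Alamar blue for 16 h. Fluorescence IC50s were compared with control cells.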

Trypanosoma brucei [4] = tested on: Trypanosoma brucei
Trypanosoma brucei [5] = tested on: Trypanosoma brucei; remark: listed apart in the source
Trypanosoma brucei [6] = conditions: 100 uM

Compound | IC50 (THP-1) [µM] | IC50 (Trypanosoma brucei [1]) [µM] | selectivity ratio [2] | IC50 (Trypanosoma brucei [3]) [µM] | kcat/Km (Trypanosoma brucei [4]) [M⁻¹ s⁻¹] | Km (Trypanosoma brucei [5]) [µM] | Vmax (Trypanosoma brucei [6]) [nmol/min]
CC(OP(N)(=O)N(CCCl)CCCl)c1ccc([N+](=O)[O-])cc1 (configuration not stated) | 64.8 | 1.8 | 36 | – | – | – | –
NP(=O)(OCc1ccc([N+](=O)[O-])c(F)c1)N(CCCl)CCCl (configuration not stated) | 17.6 | 3.2 | 6 | – | – | – | –
NP(=O)(OCc1c(F)cc([N+](=O)[O-])cc1F)N(CCCl)CCCl (configuration not stated) | 6.9 | 0.007 | – | – | – | – | –
NP(=O)(OCc1ccc([N+](=O)[O-])cc1C(F)(F)F)N(CCCl)CCCl (configuration not stated) | 19 | 0.149 | – | – | – | – | –
O=[N+]([O-])c1ccc([C@@H]2CCO[P@](=O)(N(CCCl)CCCl)N2)cc1 | 64.8 | 1.8 | 36 | – | – | – | –
NP(=O)(OCc1cccc([N+](=O)[O-])c1)N(CCCl)CCCl (configuration not stated) | 64.8 | 1.8 | 36 | – | – | – | –
COc1cc([N+](=O)[O-])ccc1COP(N)(=O)N(CCCl)CCCl (configuration not stated) | 33.5 | 1.2 | 28 | – | – | – | –
O=[N+]([O-])c1ccc([C@@H]2CCN[P@@](=O)(N(CCCl)CCCl)N2)cc1 | 64.8 | 1.8 | 36 | – | – | – | –
O=[N+]([O-])c1ccc([C@@H]2CCN[P@@](=O)(N(CCCl)CCCl)O2)cc1 | 64.8 | 1.8 | 36 | – | – | – | –
Nc1nc(N)nc(Nc2ccc([As]3SCC(CO)S3)cc2)n1 (configuration not stated) [MELARSOPROL] | – | – | – | 4 | – | – | –
CC(C)(C(=O)N[C@@H]1CCN[P@](=O)(N(CCCl)CCCl)O1)c1ccccc1[N+](=O)[O-] | 64.8 | 1.8 | 36 | – | – | – | –
NP(=O)(OCc1ccccc1[N+](=O)[O-])N(CCCl)CCCl (configuration not stated) | 64.8 | 1.8 | 36 | – | – | – | –
O=[N+]([O-])c1ccc([C@@H]2CCO[P@@](=O)(N(CCCl)CCCl)N2)cc1 | 64.8 | 1.8 | 36 | – | – | – | –
NP(=O)(OCc1ccc([N+](=O)[O-])cc1F)N(CCCl)CCCl (configuration not stated) | 20.3 | 0.268 | – | – | – | – | –
O=[N+]([O-])c1ccc([C@@H]2CCN[P@](=O)(N(CCCl)CCCl)O2)cc1 | 64.8 | 1.8 | 36 | – | – | – | –
COc1cc(COP(N)(=O)N(CCCl)CCCl)ccc1[N+](=O)[O-] (configuration not stated) | 64.8 | 1.8 | 36 | – | – | – | –
CC(C)(C(=O)N[C@@H]1CCN[P@@](=O)(N(CCCl)CCCl)O1)c1ccccc1[N+](=O)[O-] | 64.8 | 1.8 | 36 | – | – | – | –
NP(=O)(OCc1ccc([N+](=O)[O-])cc1Cl)N(CCCl)CCCl (configuration not stated) | 10 | 0.008 | – | – | – | – | –
NP(=O)(OCc1ccc([N+](=O)[O-])cc1)N(CCCl)CCCl (configuration not stated) | 66 | 3.4 | – | – | – | – | –
O=[N+]([O-])c1ccc([C@@H]2CCN[P@](=O)(N(CCCl)CCCl)N2)cc1 | 64.8 | 1.8 | 36 | – | – | – | –
Cc1cc(COP(N)(=O)N(CCCl)CCCl)ccc1[N+](=O)[O-] (configuration not stated) | 64.8 | 1.8 | 36 | – | – | – | –
CC1CS(=O)(=O)CCN1/N=C/c1ccc([N+](=O)[O-])o1 (configuration not stated) [NIFURTIMOX] | 64.8 | 1.8 | 36 | – | 3.4 | 53.1 | 423
